This passage reports folding enthalpy and Tm results from the array DNA melting data of Ke et al. (doi:10.1101/2024.01.08.574731).

Series [1] is described as follows: folding enthalpy; higher = less favourable; fluorescence melt of hairpins on a sequencing array, two-state fit. The following applies: sodium 0.088 M. An outline of the steps:
(§1)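 In 50 mM Na-HEPES pH 8.0 containing 25 mM NaCl, hairpins from the library on a sequenced MiSeq flow cell were imaged for Cy3 fluorescence at 2.5 °C steps up to 60 °C, with Cy3 and quencher oligos annealed. After normalisation to pre-quench Cy3 and to control constructs, two-state fits with bootstrapping gave melting temperature and folding enthalpy. Four replicates were combined by inverse-variance weighting, and fitted temperatures were shifted up by 9.35 °C to match UV melts.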

Series [2] in a line: melting temperature; fluorescence melt of hairpins on a sequencing array, two-state fit, raised by 9.35 °C to match UV melts. The following applies: sodium 0.088 M. The essentials:
as §1

In the case of GACATGGCGAAAGCCGTC (((..(((....)))))), in series [1], the folding enthalpy was -10.1 kcal/mol. For the same sequence, in series [2], the Tm worked out at 50.7 °C.

As for GGGCAACCGAAAGGTCCC (((..(((....)))))), the folding enthalpy in series [1] is -16.3 kcal/mol. In addition, the Tm in series [2] turned out to be 44 °C.

Regarding GATCTGCTGACAGATC ((((((....)))))), the folding enthalpy in series [1] was -39.7 kcal/mol. The Tm in series [2] was found to be 50.5 °C.

As to GAGTGTCCGAAAGGACTC (((..(((....)))))), in series [1], the folding enthalpy was -8.71 kcal/mol. Further, the Tm in series [2] was found to be 31.9 °C.

Regarding GCGTCTTTACGC ((((....)))), in series [1], the folding enthalpy was -27.9 kcal/mol. In series [2], the Tm is 53.2 °C.

As for GCGTCCGCGAAAGCGCGC (((..(((....)))))), the folding enthalpy in series [1] was -16.9 kcal/mol. In addition, the Tm in series [2] turned out to be 53.5 °C.

Consider GATCAATAAGTTGATC ((((((....)))))), for which, in series [1], the folding enthalpy was -33.7 kcal/mol. In series [2], the Tm is 44.4 °C.

Take GATCTATTGTAGATC ((((((...)))))): the folding enthalpy in series [1] was -22.8 kcal/mol. Also, the Tm in series [2] amounted to 41 °C.

Regarding GCGGTAGCCGC ((((...)))), in series [1], the folding enthalpy was -11.8 kcal/mol. The Tm in series [2] amounted to 61.2 °C.

For the sequence GGTGTACGAAAGTAACC (((.(((....)))))), the folding enthalpy in series [1] was -24.5 kcal/mol. For the same sequence, the Tm in series [2] is 47.8 °C.

Turning to GAGCCGGGAAACTGGCTC (((((.(....).))))), the folding enthalpy in series [1] was -36.2 kcal/mol. In addition, the Tm in series [2] worked out at 63.3 °C.

Take GATCCAGCGCTGGATC ((((((....)))))): the folding enthalpy in series [1] was -54.5 kcal/mol. For the same sequence, in series [2], the Tm came out at 60.1 °C.

GCGAAGTATCGC ((((....)))): the folding enthalpy in series [1] is -14.3 kcal/mol. Also, the Tm in series [2] was 46.2 °C.

For the sequence GCTGTGCGAAAGCACCGC ((.((((....)))).)), the folding enthalpy in series [1] is -17.9 kcal/mol. Besides, the Tm in series [2] was 58.7 °C.

On to GAGCAAGGAAACCTGCTC (((((.(....).))))), for which the folding enthalpy in series [1] is -27.6 kcal/mol. Also, the Tm in series [2] was 48.5 °C.

Turning to GTGTATGGAAACATACGC (.(((((....))))).), the folding enthalpy in series [1] is -20.1 kcal/mol. Further, in series [2], the Tm was 48.5 °C.

For GCGAGCGGTCGC ((((....)))), in series [1], the folding enthalpy was -22.4 kcal/mol. In addition, in series [2], the Tm worked out at 52 °C.

Take GCGAATGCGAAAGCACGC (((..(((....)))))): the folding enthalpy in series [1] was -18.9 kcal/mol. In addition, the Tm in series [2] stood at 52.3 °C.

With GCTTCCGAAAGGAGCAGC ((((((....)))..))), the folding enthalpy in series [1] is -15.2 kcal/mol. Also, in series [2], the Tm stood at 41.7 °C.

Turning to GCGATGTTCGC ((((...)))), the folding enthalpy in series [1] was -18.5 kcal/mol. Moreover, the Tm in series [2] amounted to 49.9 °C.

With GTCACACGAAAGTGAGAC (((.(((....))).))), the folding enthalpy in series [1] was -31.9 kcal/mol. Further, the Tm in series [2] amounted to 55.1 °C.

For GTGCCGGGAAACCGGTAC ((.((((....)))).)), the folding enthalpy in series [1] was -30.3 kcal/mol. Moreover, the Tm in series [2] turned out to be 57.2 °C.

In the case of GATCAGCCCTCTGATC ((((((....)))))), the folding enthalpy in series [1] was -35.3 kcal/mol. Also, the Tm in series [2] was found to be 50.1 °C.

For the sequence GCGCTGGGAAACTAGCGC (((((.(....).))))), the folding enthalpy in series [1] is -32.4 kcal/mol. Further, the Tm in series [2] worked out at 67.1 °C.

As to CGTACGGAAACGTGTACG ((((((....)))..))), the folding enthalpy in series [1] was -25.2 kcal/mol. Also, the Tm in series [2] stood at 41.5 °C.

For the sequence GTTGGCGAAAGCCCGAAC ((((((....)))..))), the folding enthalpy in series [1] was -9.07 kcal/mol. Also, the Tm in series [2] is 24.2 °C.

Turning to GGAGGAGGAAACTCCTTC (.(((((....))))).), in series [1], the folding enthalpy is -28.7 kcal/mol. Further, the Tm in series [2] came out at 53.4 °C.

Take GCCTAGCGAAAGCGAAGC ((.(.((....)).).)): in series [1], the folding enthalpy was -16.1 kcal/mol. Also, in series [2], the Tm amounted to 41.9 °C.

In the case of GCAGGTCGAAAGACTTGC (((.(((....))).))), the folding enthalpy in series [1] was -41.2 kcal/mol. The Tm in series [2] was determined as 56.7 °C.

In the case of GAGCGCGAAAGCGGGCTC ((((((....)))..))), the folding enthalpy in series [1] was -16.2 kcal/mol. In addition, in series [2], the Tm was determined as 67.9 °C.

As for GTTTCACGAAAGTGTAAC (((.(((....))).))), in series [1], the folding enthalpy is -24.6 kcal/mol. Besides, the Tm in series [2] worked out at 44.7 °C.

Regarding GCAAAAACGAAAGTTTGC (((..(((....)))))), the folding enthalpy in series [1] was -26 kcal/mol. The Tm in series [2] stood at 43.2 °C.

With GTGAGAGGAAACTCTTGC (..((((....))))..), the folding enthalpy in series [1] was -20.3 kcal/mol. In series [2], the Tm was 29.4 °C.

With GCGTGGCGAAAGCCGGGC ((..(((....)))..)), in series [1], the folding enthalpy is -27 kcal/mol. The Tm in series [2] worked out at 64.7 °C.

For GTCTGGACGAAAGTCGAC (((..(((....)))))), in series [1], the folding enthalpy is -17.6 kcal/mol. Besides, the Tm in series [2] was determined as 38.4 °C.

On to GTTCACGAAAGTGGCAAC ((((((....)))..))), for which the folding enthalpy in series [1] is -8.43 kcal/mol. Further, the Tm in series [2] was found to be 31.4 °C.

For the sequence GCAACTGGAAACAGTTAC (.(((((....))))).), in series [1], the folding enthalpy was -14.5 kcal/mol. For the same sequence, in series [2], the Tm amounted to 36.3 °C.
